Data on 41 molecules can be found in ChEMBL document CHEMBL3632544, “Acyl dihydropyrazolo[1,5-a]pyrimidinones as metabotropic glutamate receptor 5 positive allosteric modulators” (Bioorg Med Chem Lett, 2015).

Structures are written as SMILES. pEC50: −log10 of the molar value. A value given as a limit tells only on which side of the number the result lay.

One may read the pEC50 as −log10 of the EC50, conventionally taken in molar units. Broadly, the clearance is the rate of elimination divided by the concentration. A low value points to a low capacity for elimination.

For data set [1], the target named is T1, Metabotropic glutamate receptor 5 (Homo sapiens, UniProt P41594). The data set can be described thus: Positive allosteric modulation of human mGlu5 expressed in HEK293 cells assessed as calcium mobilization. The class given is functional, cell-based. The note with it: for pEC50: read-out: EC50. The method in brief: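 Calcium mobilization read-out in HEK293 cells stably expressing human mGlu5; PAM EC50 and efficacy as % of maximal glutamate response. Mean±SEM of three or more independent determinations, each in triplicate.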
(A change in cytosolic calcium serves as a functional read-out for many receptors and channels.)
Target sequence in this assay (P41594 whole entry): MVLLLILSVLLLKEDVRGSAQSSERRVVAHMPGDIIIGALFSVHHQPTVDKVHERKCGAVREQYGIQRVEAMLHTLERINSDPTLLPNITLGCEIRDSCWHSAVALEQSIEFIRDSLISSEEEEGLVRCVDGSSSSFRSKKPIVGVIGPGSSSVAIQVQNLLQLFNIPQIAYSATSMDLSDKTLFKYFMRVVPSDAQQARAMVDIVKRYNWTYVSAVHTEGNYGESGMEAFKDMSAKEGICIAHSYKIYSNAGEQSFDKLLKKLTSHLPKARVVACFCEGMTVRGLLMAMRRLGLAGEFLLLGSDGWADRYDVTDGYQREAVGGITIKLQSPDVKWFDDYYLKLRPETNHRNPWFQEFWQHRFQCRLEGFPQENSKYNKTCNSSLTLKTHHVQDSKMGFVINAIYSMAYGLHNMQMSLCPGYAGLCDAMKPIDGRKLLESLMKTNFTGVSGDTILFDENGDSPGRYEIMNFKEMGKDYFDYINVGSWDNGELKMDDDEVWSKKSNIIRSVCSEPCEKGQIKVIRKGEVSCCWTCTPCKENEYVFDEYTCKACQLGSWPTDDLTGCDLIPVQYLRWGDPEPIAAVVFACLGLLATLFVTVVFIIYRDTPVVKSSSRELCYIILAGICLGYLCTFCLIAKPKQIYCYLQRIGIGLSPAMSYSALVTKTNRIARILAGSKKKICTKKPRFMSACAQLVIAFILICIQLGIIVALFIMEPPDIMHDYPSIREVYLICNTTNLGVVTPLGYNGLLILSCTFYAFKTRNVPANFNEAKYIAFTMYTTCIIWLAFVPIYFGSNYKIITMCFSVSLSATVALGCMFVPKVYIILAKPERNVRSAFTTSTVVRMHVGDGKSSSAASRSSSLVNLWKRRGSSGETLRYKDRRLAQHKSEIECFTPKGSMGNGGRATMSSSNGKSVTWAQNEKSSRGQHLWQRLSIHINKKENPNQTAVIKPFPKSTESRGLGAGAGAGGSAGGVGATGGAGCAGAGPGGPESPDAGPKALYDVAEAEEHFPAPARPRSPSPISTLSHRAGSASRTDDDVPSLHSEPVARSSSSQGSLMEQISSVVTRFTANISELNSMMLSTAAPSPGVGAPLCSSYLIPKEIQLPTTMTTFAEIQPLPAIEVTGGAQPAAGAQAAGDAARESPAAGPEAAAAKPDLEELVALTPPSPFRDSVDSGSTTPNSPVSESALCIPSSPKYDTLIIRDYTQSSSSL

Data set [2] deals with T1, Metabotropic glutamate receptor 5. The data set can be described thus: Positive allosteric modulation of human mGlu5 expressed in HEK293 cells assessed as calcium mobilization relative to glutamate. It counts as functional, cell-based. In short, it runs like this:
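Calcium mobilization in HEK293 cells expressing human mGlu5, reported as EC50 and % Glu Max. Mean±SEM of three or more independent determinations, each run in triplicate.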
Target sequence in this assay (P41594 21-1212 limits assumed): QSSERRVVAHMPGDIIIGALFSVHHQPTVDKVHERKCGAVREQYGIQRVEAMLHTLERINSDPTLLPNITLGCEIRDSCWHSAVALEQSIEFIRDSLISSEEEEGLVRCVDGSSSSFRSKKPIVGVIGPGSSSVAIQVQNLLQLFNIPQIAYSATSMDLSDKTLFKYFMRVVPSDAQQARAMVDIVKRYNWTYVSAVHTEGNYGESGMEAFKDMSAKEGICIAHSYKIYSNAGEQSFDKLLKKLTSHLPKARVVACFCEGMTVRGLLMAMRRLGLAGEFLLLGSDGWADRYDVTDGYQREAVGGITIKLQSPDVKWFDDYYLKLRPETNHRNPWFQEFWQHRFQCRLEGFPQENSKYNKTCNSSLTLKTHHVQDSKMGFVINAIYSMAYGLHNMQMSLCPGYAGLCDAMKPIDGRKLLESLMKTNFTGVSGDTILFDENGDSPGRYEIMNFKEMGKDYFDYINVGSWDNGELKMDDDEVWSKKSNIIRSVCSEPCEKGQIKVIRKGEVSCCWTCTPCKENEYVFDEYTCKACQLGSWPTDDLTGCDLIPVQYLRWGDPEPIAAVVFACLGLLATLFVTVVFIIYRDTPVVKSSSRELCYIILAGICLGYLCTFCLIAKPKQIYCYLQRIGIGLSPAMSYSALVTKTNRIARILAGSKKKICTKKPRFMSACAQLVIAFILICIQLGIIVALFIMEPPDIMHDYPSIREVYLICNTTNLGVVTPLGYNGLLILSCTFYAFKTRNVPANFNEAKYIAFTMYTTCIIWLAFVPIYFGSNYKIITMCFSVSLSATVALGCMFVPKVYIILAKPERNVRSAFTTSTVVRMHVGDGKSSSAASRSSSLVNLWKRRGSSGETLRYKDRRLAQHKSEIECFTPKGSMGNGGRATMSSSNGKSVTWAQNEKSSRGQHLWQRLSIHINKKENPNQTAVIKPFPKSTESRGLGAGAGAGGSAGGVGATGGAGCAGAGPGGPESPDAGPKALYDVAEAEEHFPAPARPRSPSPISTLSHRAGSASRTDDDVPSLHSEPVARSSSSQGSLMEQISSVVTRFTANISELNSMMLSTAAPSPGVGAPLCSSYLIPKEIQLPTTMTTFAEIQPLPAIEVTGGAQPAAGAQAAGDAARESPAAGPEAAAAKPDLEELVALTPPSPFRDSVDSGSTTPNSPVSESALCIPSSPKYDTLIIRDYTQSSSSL

For data set [3], the system named is Plasma. The data set can be described thus: Stability in rat plasma after 4 hrs. It counts as ADME, cell-free. In short, it runs like this: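 Compound incubated in rat plasma at 37 °C for 4 h; stability assessed.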
Data set [4] is described as follows: Plasma clearance in Sprague-Dawley rat at 0.2 mg/kg, iv. The class given is ADME, organism-based.
The subject of data set [5] is Plasma. The data set can be described thus: Fraction unbound in rat plasma. It counts as ADME, cell-free. In short, it runs like this: (§1)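 Plasma protein binding measured in human and rat plasma; readout is fraction unbound.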
The nature of data set [6]: Stability in simulated gastric fluid for 1 hr. The class given is physicochemical. The note with it: simulated gi fluid. The method in brief:
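Incubation in simulated gastric fluid at 37 °C for 1 h; decomposition of the external amide assessed.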

Data set [7] is described as follows: Stability in beta cyclodextrin at pH 6 upto 5 days. It counts as physicochemical. To be noted: buffer, pH 6, 120 h. The method in brief: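 Stability of the compound formulated at 4 mg/mL in 20% β-cyclodextrin vehicle, pH 6, monitored for up to five days; percent decomposition of the amide determined.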
Data set [8] relates to Plasma. The data set can be described thus: Fraction unbound in human plasma. It counts as ADME, cell-free. In short, it runs like this: as §1

On to `CC(=O)N1CCCn2nc(COc3ccccc3)nc21`, for which the pEC50 in data set [1] was 5.47.

Turning to `O=C(c1ccccn1)N1CCCn2nc(COc3ccccc3)cc21`, in data set [2], the %max turned out to be 44%. In addition, the pEC50 in data set [1] was less than 5.00.

For the molecule `CC(=O)N1CCCn2cc(COc3ccccc3)nc21`, in data set [1] (hek293), the EC50 entry is reported as “Not Active”.

For `CC(=O)N1CCCn2nc(CN3CCc4ccccc43)cc21`, in data set [2], the %max is less than 15%. For the same molecule, the figures for the EC50 result in data set [1] (hek293) and in data set [1] (read-out: pEC50 (converted)) were “Not Active” and greater than 31600 nM, respectively.

Regarding `CC(=O)N1CCCn2nc(CNc3ccccc3)cc21`, in data set [2], the %max amounted to 20%. In addition, the negative-log EC50 (pEC50) in data set [1] is less than 5.00.

On to `CC(=O)N1CCCc2nc(COc3ccccc3)cn21`, for which the Stability result in data set [3] is “Unstable”. Further, in data set [1], the pEC50 was 6.11.

For `CC(=O)N1CCCn2nc(COc3ccc(F)cc3)cc21`, the %max in data set [2] was found to be 56%. Also, the pEC50 in data set [1] was less than 5.00.

On to `O=C(C1CCCC1)N1CCCn2nc(COc3ccccc3)cc21`, for which the %max in data set [2] was determined as 41%. Also, in data set [1], the pEC50 is 5.76.

Take `O=C(C1CC1)N1CCCn2nc(COc3ccccc3)cc21`: in data set [2], the %max was 61%. Also, the pEC50 in data set [1] is 6.25. For the same molecule, the EC50 in data set [1] (read-out: pEC50 (converted)) was 525 nM.

Regarding `O=C(c1ccc(F)cc1)N1CCCn2nc(COc3ccccc3)cc21`, the %max in data set [2] stood at 63%. The pEC50 in data set [1] was 6.22.

On to `O=C(c1ccccc1F)N1CCCn2nc(COc3ccccc3)cc21`, for which the %max in data set [2] amounted to 62%. Moreover, the pEC50 in data set [1] was 5.95.

For `CC(C)C(=O)N1CCCn2nc(COc3ccccc3)cc21`, in data set [2], the %max is 59%. Also, the pEC50 in data set [1] is 5.77.

As to `CC(=O)N1c2cc(COc3ccccc3)nn2CCC1C` (stereo not drawn), the %max in data set [2] was 67%. In addition, the pEC50 in data set [1] is 6.10.

For `CC(=O)N1CCCn2nc(CSc3ccccc3)cc21`, the %max in data set [2] was 39%. For the same molecule, the negative logarithm of the EC50 (pEC50) in data set [1] is 5.41.

Regarding `CC(=O)N1CCCn2nc(CN(C)C3C4CC3C4)cc21` (stereo not drawn), the %max in data set [2] was less than 15%. Also, the EC50 entry in data set [1] (hek293) was “Not Active”; in data set [1] (read-out: pEC50 (converted)), greater than 31600 nM.

On to `CC(=O)N1CCCn2nc(CN3CCCc4ccccc43)cc21`, for which the %max in data set [2] was 48%. The pEC50 in data set [1] is less than 5.00.

As to `CC(=O)N1CCCn2nc(COc3ccccc3F)cc21`, the Stability entry in data set [3], in data set [6] and in data set [7] was “Stable” each time. In data set [4], this molecule yielded a clearance of 103 mL/min/kg. The Fu is 0.24 in data set [5] and 0.17 in data set [8]. Also, in data set [2], the %max came to 60%. In data set [1], the pEC50 is 5.63.

On to `O=C(c1ccco1)N1CCCn2nc(COc3ccccc3)cc21`, for which the %max in data set [2] is less than 15%. Also, the EC50 entry in data set [1] (hek293) was “Not Active”; in data set [1] (read-out: pEC50 (converted)), greater than 31600 nM.

With `CC(=O)N1CCCn2nc(COc3ccccc3)c(F)c21`, the negative-log EC50 (pEC50) in data set [1] was 5.49.

Turning to `O=C(c1ccc(Cl)cc1)N1CCCn2nc(COc3ccccc3)cc21`, the %max in data set [2] was found to be 68%. For the same molecule, in data set [1], the pEC50 is 6.41.

Regarding `CC(=O)N1CCCn2nc(COc3ccncc3)cc21`, in data set [2], the %max is less than 15%. The EC50 entry was “Not Active” in data set [1] (hek293) and greater than 31600 nM in data set [1] (read-out: pEC50 (converted)).

`CC(=O)N1CCCc2nc(COc3ccccc3)oc21`: the Stability result in data set [3] was “Unstable”. Besides, the pEC50 in data set [1] was 5.87.

Regarding `CC(=O)N1CCCn2nc(COc3cc(F)cc(F)c3)cc21`, the %max in data set [2] is 63%. The pEC50 in data set [1] is 5.90.

Regarding `CC(C)(C)C(=O)N1CCCn2nc(COc3ccccc3)cc21`, in data set [2], the %max was found to be 64%. Also, the pEC50 in data set [1] is 6.05.

For the molecule `CC(=O)N1CCCn2nc(CS(=O)(=O)c3ccccc3)cc21`, in data set [2], the %max was less than 15%. Also, the figures for the EC50 entry in data set [1] (hek293) and in data set [1] (read-out: pEC50 (converted)) were “Not Active” and greater than 31600 nM, respectively.

Consider `CC(=O)N1CCCn2nc(C[S+]([O-])c3ccccc3)cc21` (stereo not drawn), for which the %max in data set [2] was less than 15%. Besides, the results for the EC50 result in data set [1] (hek293) and in data set [1] (read-out: pEC50 (converted)) were “Not Active” and greater than 31600 nM, respectively.

For `O=C(c1ccno1)N1CCCn2nc(COc3ccccc3)cc21`, the %max in data set [2] is 22%. Moreover, the pEC50 in data set [1] was 5.56.

For `O=C(Cc1ccccc1)N1CCCn2nc(COc3ccccc3)cc21`, in data set [2], the %max is 72%. In data set [1], the negative logarithm of the EC50 (pEC50) is 6.42. Also, the EC50 in data set [1] (read-out: pEC50 (converted)) is 372 nM.

Regarding `CC(=O)N1CCCc2nc(COc3ccccc3)sc21`, the pEC50 in data set [1] was 6.05.

As to `CC(=O)N1CCCn2nc(COc3cccnc3)cc21`, the %max in data set [2] was less than 15%. Also, the EC50 result in data set [1] (hek293) is “Not Active”; in data set [1] (read-out: pEC50 (converted)), greater than 31600 nM.

Regarding `O=C(c1ccccc1)N1CCCn2nc(COc3ccccc3)cc21`, in data set [2], the %max was determined as 63%. The pEC50 in data set [1] was 6.21.

Regarding `O=C(c1nccs1)N1CCCn2nc(COc3ccccc3)cc21`, the %max in data set [2] worked out at 24%. Moreover, the pEC50 in data set [1] was 6.59.

In the case of `CC(=O)N1CCCn2nc(COc3cc(F)cc(C#N)c3)cc21`, the %max in data set [2] came out at 39%. For the same molecule, the pEC50 in data set [1] is less than 5.00.

As to `CC(=O)N1c2cc(COc3ccccc3)nn2CCC1c1ccccc1` (stereo not drawn), the %max in data set [2] turned out to be 38%. Besides, the pEC50 in data set [1] was 5.27.

With `O=C(c1ccncc1)N1CCCn2nc(COc3ccccc3)cc21`, in data set [2], the %max stood at 51%. In data set [1], the negative logarithm of the EC50 (pEC50) is less than 5.00.

In the case of `CC(=O)N1CCCn2nc(CN3CCOc4ccccc43)cc21`, the values for the Fu in data set [5] and in data set [8] were 0.43 and 0.35, respectively. Further, the %max in data set [2] was found to be 67%. Besides, the pEC50 in data set [1] is 6.14.

As for `O=C(C1CCC1)N1CCCn2nc(COc3ccccc3)cc21`, the %max in data set [2] is 41%. Moreover, the pEC50 in data set [1] was 5.91.

`CC(=O)N1CCCn2nc(CN(C)c3ccccc3)cc21`: the Fu in data set [5] was 0.35; in data set [8], 0.46. In addition, in data set [2], the %max was 74%. The pEC50 in data set [1] is 6.15.

In the case of `CCC(=O)N1CCCn2nc(COc3ccccc3)cc21`, the %max in data set [2] amounted to 48%. Also, the pEC50 in data set [1] is 6.48.

For `O=C(c1cccc(F)c1)N1CCCn2nc(COc3ccccc3)cc21`, the %max in data set [2] was found to be 61%. Further, the pEC50 in data set [1] is 6.23.

Turning to `CC(=O)N1CCCn2nc(COc3cccc(F)c3)cc21`, the %max in data set [2] worked out at 58%. Moreover, in data set [1], the pEC50 is 6.58. Besides, in data set [1] (read-out: pEC50 (converted)), the EC50 is 240 nM.
